The array DNA melting data of Ke et al. (doi:10.1101/2024.01.08.574731)

What was measured:
[1] = folding enthalpy; higher = less favourable; fluorescence melt of hairpins on a sequencing array, two-state fit; details: sodium 0.088 M
How it was run: (§1)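 In 50 mM Na-HEPES pH 8.0 containing 25 mM NaCl, hairpins from the library on a sequenced MiSeq flow cell were imaged for Cy3 fluorescence at 2.5 °C steps up to 60 °C, with Cy3 and quencher oligos annealed. After normalisation to pre-quench Cy3 and to control constructs, two-state fits with bootstrapping gave melting temperature and folding enthalpy. Four replicates were combined by inverse-variance weighting, and fitted temperatures were shifted up by 9.35 °C to match UV melts.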

[2] = melting temperature; fluorescence melt of hairpins on a sequencing array, two-state fit, raised by 9.35 °C to match UV melts; details: sodium 0.088 M
How it was run: as §1

| Sequence | folding enthalpy [1] [kcal/mol] | Tm [2] [°C] |
| --- | --- | --- |
| GCAAACGGAAACATTTGC (((((.(....).))))) | -28.2 | 36.7 |
| GGGCCTCGAAAGAGCCC (((.(((....)))))) | -37.9 | 62.3 |
| GATCGGGGGGCCGATC ((((((....)))))) | -53.6 | 57.3 |
| GCGGCAGACCGC ((((....)))) | -23.2 | 56.2 |
| GTACGCGCGAAAGCGTAC (((..(((....)))))) | -20.2 | 61.3 |
| CGCTCGGAAACGACAGCG ((((((....)))..))) | -25.5 | 45 |
| GATCTATGGATAGATC ((((((....)))))) | -29.5 | 43 |
| GTTGGTGGAAACACTAAC (((.(((....))).))) | -29.6 | 45 |
| GCCCGCGGAAACGCGGAC (.(((((....))))).) | -9.8 | 57 |
| CCTTCGAAAGAAGG (((((....))))) | -20.7 | 55.2 |
| GGGCTAGGAAACTGGCCC ((((.((....)).)))) | -41.4 | 58.2 |
| GGATCCCGAAAGGGTCC (((.(((....)))))) | -27.8 | 60.1 |
| GATCCTGGCCAGGATC ((((((....)))))) | -47.6 | 61.3 |
| GTGCTGCGAAAGCACCAC (((.(((....))).))) | -15 | 52.6 |
| GATCATTCGTATGATC ((((((....)))))) | -33.3 | 48.1 |
| GCGACCGAAAGGTGCGC ((((((....))).))) | -28.9 | 67.1 |
| GGAGCTCGAAAGAGTTCC (((.(((....))).))) | -42.9 | 57.4 |
| GATCCCACAAGGGATC ((((((....)))))) | -30.6 | 64.7 |
| GATCAGGGTCCTGATC ((((((....)))))) | -37.9 | 52.7 |
| GGTTCCGAAAGGATACC ((((((....))).))) | -28.1 | 48.8 |
| GGTTAACGAAAGTTGACC (((.(((....))).))) | -27.6 | 53.2 |
| CTCTTGAAAAAGAG (((((....))))) | -10.4 | 36.2 |
| GCCCGTGGAAACGTGGGC ((((..(....)..)))) | -31.2 | 54.9 |
| GCCGTGCCGAAAGGCGGC (((..(((....)))))) | -13.9 | 66.8 |

| Sequence | folding enthalpy [1] [kcal/mol] | Tm [2] [°C] |
| --- | --- | --- |
| GTCGTGGGAAACTACGAC (((((.(....).))))) | -37.3 | 53.9 |
| GCCTGGCGAAAGCCCGGC (((.(((....))).))) | -35.3 | 59.4 |
| GTAATAGGAAACTGTTAC ((((.((....)).)))) | -24.9 | 36.4 |
| GCCCAACGAAAGTTAGGC (((.(((....))).))) | -34.3 | 48.7 |
| GGATTCGCGAAAGCGTCC (((..(((....)))))) | -10.7 | 29.5 |
| GGTAGCGAAAGCTCACC ((((((....))).))) | -16.8 | 48.2 |
| GTGTCTGAAAAGACAC ((((((....)))))) | -33.7 | 61 |
| GACTCCACGAAAGTGGTC (((..(((....)))))) | -8.79 | 29.5 |
| GAGACCGAAAGGTGTCTC ((((((....)))..))) | -24 | 51.9 |
| GCGTTAGGAAACCAACGC (((((.(....).))))) | -44.9 | 49.8 |
| GATCGAAACATCGATC ((((((....)))))) | -39.9 | 50 |
| GATCCGGGACCGGATC ((((((....)))))) | -44.4 | 65.4 |
| GTACGCGAAAGCGGTAC ((((((....))).))) | -16.6 | 56.5 |
| GGTGCCTCGAAAGAGACC (((..(((....)))))) | -15 | 30.8 |
| GGTCGCGAAAGCGTCACC ((((((....)))..))) | -13.3 | 40.1 |
| GGAGAACGAAAGTTTTCC (((.(((....))).))) | -29.2 | 47.4 |
| GTCAGGGGAAACCCCAAC ((..(((....)))..)) | -11.7 | 28.3 |
| GGCTAGGAAACTAGCC ((((((....)))))) | -34.8 | 60.4 |
| GTCAGCGAAAGCTGTGAC ((((((....)))..))) | -10.3 | 39.5 |
| CGATAGAAATATCG (((((....))))) | -19.8 | 39.1 |
| AGCCTGAAAAGGCT (((((....))))) | -18.2 | 66.1 |
| GCACTCCGAAAGGATTGC (((.(((....))).))) | -28.1 | 50.6 |
| GATCATTAGAATGATC ((((((....)))))) | -28.6 | 45.8 |
